Columns and labels:
Conditions in all cases: in vivo
Homo sapiens [1] = assay: Renal clearance in human with creatinine clearance of => 80 ml/min assessed as RO4957463 level at 1500 mg, iv administered as single dose after 24 hrs; type: ADME, organism-based, Kidney
Procedure, shortened: (§1)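 Single 1,500 mg i.v. infusion over 60 min, with 8 subjects per renal-function group (CL_CR by Cockcroft-Gault at screening). Urine was collected at 0–6, 6–12 and 12–24 h, volume and pH recorded, and aliquots mixed 1:1 with 0.5 M MOPS. Samples were frozen at −70°C, protected from light, and assayed by a validated method. CL_R = A_e24/AUC₂₄.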

Homo sapiens [2] = assay: Renal clearance in human with creatinine clearance of 50-79 ml/min assessed as RO4957463 level at 1500 mg, iv administered as single dose after 24 hrs; type: ADME, organism-based, Kidney; procedure, shortened: as §1
Homo sapiens [3] = assay: Renal clearance in human with creatinine clearance of 30-49 ml/min assessed as RO4957463 level at 1500 mg, iv administered as single dose after 24 hrs; type: ADME, organism-based, Kidney
Procedure, shortened: (§2)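 After a single 1,500 mg i.v. infusion over 60 min, urine was collected 0–6, 6–12 and 12–24 h post-dose, with volume and pH recorded. Aliquots were mixed 1:1 with 0.5 M MOPS, protected from light and frozen at −70°C. Parent and metabolite were assayed by a validated method. CLR = Ae24/plasma AUC24. n = 8 per group, mean ± SD.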

Homo sapiens [4] = assay: Renal clearance in human with creatinine clearance of =< 30 ml/min assessed as RO4957463 level at 1500 mg, iv administered as single dose after 24 hrs; type: ADME, organism-based, Kidney; procedure, shortened: as §1
Homo sapiens [5] = assay: Drug excretion in human with creatinine clearance of => 80 ml/min assessed as RO4957463 level at 1500 mg, iv administered as single dose after 24 hrs; type: ADME, organism-based; procedure, shortened: as §2
Homo sapiens [6] = assay: Drug excretion in human with creatinine clearance of 50-79 ml/min assessed as RO4957463 level at 1500 mg, iv administered as single dose after 24 hrs; type: ADME, organism-based; procedure, shortened: as §2
Homo sapiens [7] = assay: Drug excretion in human with creatinine clearance of 30-49 ml/min assessed as RO4957463 level at 1500 mg, iv administered as single dose after 24 hrs; type: ADME, organism-based; procedure, shortened: as §2
Homo sapiens [8] = assay: Drug excretion in human with creatinine clearance of =< 30 ml/min assessed as RO4957463 level at 1500 mg, iv administered as single dose after 24 hrs; type: ADME, organism-based; procedure, shortened: as §2
Homo sapiens [9] = assay: Dose normalized excretion in human with creatinine clearance of => 80 ml/min assessed as RO4957463 level at 1500 mg, iv administered as single dose after 24 hrs; type: ADME, organism-based; procedure, shortened: as §2
Homo sapiens [10] = assay: Dose normalized excretion in human with creatinine clearance of 50-79 ml/min assessed as RO4957463 level at 1500 mg, iv administered as single dose after 24 hrs; type: ADME, organism-based; procedure, shortened: as §2
Homo sapiens [11] = assay: Dose normalized excretion in human with creatinine clearance of 30-49 ml/min assessed as RO4957463 level at 1500 mg, iv administered as single dose after 24 hrs; type: ADME, organism-based; procedure, shortened: as §2
Homo sapiens [12] = assay: Dose normalized excretion in human with creatinine clearance of =< 30 ml/min assessed as RO4957463 level at 1500 mg, iv administered as single dose after 24 hrs; type: ADME, organism-based; procedure, shortened: as §2

`C[C@@H]1[C@H]([C@H](C(=O)O)[C@@H](C)O)N=C(C(=O)O)[C@H]1S[C@H]1C[C@@H](C(=O)N2CC[C@H](NC(=O)CNC(=N)N)C2)N(C)C1` was tested. Which CL_renal (Homo sapiens [1]) did it give?
The CL_renal was 13.2 L/h.

And the CL_renal (Homo sapiens [2])?
Its CL_renal is 8.27 L/h.

And the CL_renal (Homo sapiens [3])?
Its CL_renal is 3.91 L/h.

And the CL_renal (Homo sapiens [4])?
The CL_renal was 1.01 L/h.

What about the Activity (Homo sapiens [5]) of the same molecule?
The Activity was 240 mg.

And the Activity (Homo sapiens [6])?
The Activity was 279 mg.

And the Activity (Homo sapiens [7])?
The Activity was 281 mg.

What about the Activity (Homo sapiens [8]) of the same molecule?
Its Activity is 194 mg.

What about the Activity (Homo sapiens [9]) of the same molecule?
The Activity was 16%.

And the Activity (Homo sapiens [10])?
Its Activity is 18.6%.

What about the Activity (Homo sapiens [11]) of the same molecule?
The Activity was 18.7%.

And the Activity (Homo sapiens [12])?
Its Activity is 13.1%.

From ChEMBL document CHEMBL1275441, “Effect of impaired renal function on the pharmacokinetics of tomopenem (RO4908463/CS-023), a novel carbapenem” (Antimicrob Agents Chemother, 2008)
